Measurements reported in ChEMBL document CHEMBL4196009, “Novel vitexin-inspired scaffold against leukemia” (Eur J Med Chem, 2018).
Calls of active or inactive are those of the source. The rule behind the calls is not given here.

Key:
[1] = biological target: T1, Retinoblastoma-associated protein (Homo sapiens) (UniProt P06400); test: Inhibition of Rb phosphorylation in human KOPN8 cells assessed as ratio of phosphorylated Rb to total Rb levels at 30 uM after 24 hrs by Western blot analysis relative to control; type: cell-based
T1 sequence (whole entry): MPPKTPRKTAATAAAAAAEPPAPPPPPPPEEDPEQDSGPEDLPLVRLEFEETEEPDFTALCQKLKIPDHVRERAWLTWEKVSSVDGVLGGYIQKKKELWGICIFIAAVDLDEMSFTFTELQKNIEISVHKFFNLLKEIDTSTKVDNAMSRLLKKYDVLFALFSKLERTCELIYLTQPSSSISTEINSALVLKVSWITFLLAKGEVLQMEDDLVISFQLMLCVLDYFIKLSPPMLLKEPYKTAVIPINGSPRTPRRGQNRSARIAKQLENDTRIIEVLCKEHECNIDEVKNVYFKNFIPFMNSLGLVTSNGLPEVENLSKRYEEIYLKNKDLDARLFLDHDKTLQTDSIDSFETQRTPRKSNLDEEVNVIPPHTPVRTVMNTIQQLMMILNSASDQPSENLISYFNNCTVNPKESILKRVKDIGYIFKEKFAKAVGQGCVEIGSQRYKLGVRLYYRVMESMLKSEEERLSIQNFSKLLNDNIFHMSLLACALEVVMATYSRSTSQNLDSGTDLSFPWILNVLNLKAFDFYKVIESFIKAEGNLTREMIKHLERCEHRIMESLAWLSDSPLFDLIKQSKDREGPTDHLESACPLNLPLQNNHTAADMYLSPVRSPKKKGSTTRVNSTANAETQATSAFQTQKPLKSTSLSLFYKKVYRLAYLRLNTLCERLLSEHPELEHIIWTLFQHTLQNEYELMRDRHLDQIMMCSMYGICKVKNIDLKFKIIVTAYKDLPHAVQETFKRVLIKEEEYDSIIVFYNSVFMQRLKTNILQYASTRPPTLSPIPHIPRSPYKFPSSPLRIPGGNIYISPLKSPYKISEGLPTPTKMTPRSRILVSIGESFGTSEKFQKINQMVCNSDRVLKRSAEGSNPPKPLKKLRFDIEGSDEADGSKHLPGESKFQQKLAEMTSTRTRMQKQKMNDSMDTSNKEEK
Method in brief: (§1)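 KOPN-8 pre-B ALL cells were treated for 3 h and 24 h, with or without N-acetyl cysteine added to a parallel set of cells as an antioxidant/ROS quencher. Lysates were analysed by Western blot for phosphorylated Rb and total Rb. The same blots also probed PARP cleavage, Mcl-1, Ser-2-phosphorylated RNAPII CTD and cMyc.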

KOPN-8 [2] = test: Downregulation of total Rb expression in human KOPN8 cells after 24 hrs by Western blot analysis; type: cell-based; conditions: kopn-8, 24 h
Method in brief: (§2)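 KOPN-8 cells were treated at 10–100 µM final, with or without N-acetylcysteine co-addition, for 3 h and 24 h. Lysates were analysed by Western blot for PARP cleavage, Mcl-1, phospho-Ser2 RNAPII CTD, c-Myc, total Rb and pRb. Levels are relative to the vehicle control.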

Homo sapiens [3] = organism: Homo sapiens; test: Inhibition of RNA polymerase 2 C-terminal domain phosphorylation at Ser2 residue in human KOPN8 cells at 10 uM after 24 hrs by Western blot analysis relative to control; type: cell-based
Method in brief: (§3)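 KOPN-8 cells were exposed to compound for 3 h and 24 h, with or without N-acetylcysteine added to a parallel set as antioxidant. Lysates were analysed by Western blot for cleaved PARP, Mcl-1, Ser-2-phosphorylated RNAPII CTD, cMyc, total Rb and pRb. Signals were compared against controls for dose-dependent change.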

KOPN-8 [4] = test: Effect on c-Myc expression in human KOPN8 cells at 30 uM pre-treated with NAC for 1 hr and measured after 24 hrs by Western blot analysis relative to control; type: functional
KOPN-8 [5] = test: Induction of apoptosis in human KOPN8 cells assessed as effect on Mcl-1 level at 30 uM pre-treated with NAC for 1 hr and measured after 3 hrs by Western blot analysis relative to control; type: functional; method in brief: as §3
KOPN-8 [6] = test: Induction of apoptosis in human KOPN8 cells assessed as upregulation of cleaved PARP level at 100 uM pre-treated with NAC for 1 hr and measured after 24 hrs by Western blot analysis; type: functional, cell-based; method in brief: as §3
MDA-MB-231 = test: Cell cycle arrest in human MDA-MB-231 cells assessed as accumulation at G2/M phase at 20 uM after 24 hrs by propidium iodide staining-based flow cytometry (reference value: 9.38%); type: functional
KOPN-8 [7] = test: Effect on c-Myc expression in human KOPN8 cells at 100 uM pre-treated with NAC for 1 hr and measured after 3 hrs by Western blot analysis relative to control; type: functional
Homo sapiens [8] = organism: Homo sapiens; test: Inhibition of RNA polymerase 2 C-terminal domain phosphorylation at Ser2 residue in human KOPN8 cells at 100 uM after 3 hrs by Western blot analysis relative to control; type: cell-based; method in brief: as §3
KOPN-8 [9] = test: Induction of apoptosis in human KOPN8 cells assessed as effect on Mcl-1 level at 100 uM after 3 hrs by Western blot analysis relative to control; type: functional; method in brief: as §2
[10] = biological target: T1, Retinoblastoma-associated protein (Homo sapiens); test: Inhibition of Rb phosphorylation in human KOPN8 cells assessed as ratio of phosphorylated Rb to total Rb levels at 100 uM after 3 hrs by Western blot analysis relative to control; type: cell-based; method in brief: as §1
[11] = biological target: T1, Retinoblastoma-associated protein (Homo sapiens); test: Inhibition of Rb phosphorylation in human KOPN8 cells assessed as ratio of phosphorylated Rb to total Rb levels at 10 uM after 3 hrs by Western blot analysis relative to control; type: cell-based; method in brief: as §1
KOPN-8 [12] = test: Cell cycle arrest in human KOPN8 cells assessed as accumulation at G0/G1 phase at 10 uM after 24 hrs by propidium iodide staining-based flow cytometry (reference value: 24.77%); type: functional
Method in brief: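 KOPN-8 cells treated 24 h alongside a DMSO vehicle and a staurosporine (2.0 µM) positive control. Apoptosis was scored by FITC Annexin V / propidium iodide flow cytometry with quadrant gating (early, late apoptotic). DNA content was measured by PI staining to give the percentage of cells in G0/G1, S and G2/M. Groups were compared by t-test; error bars are SD.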

KOPN-8 [13] = test: Effect on c-Myc expression in human KOPN8 cells after 3 to 24 hrs by Western blot analysis; type: functional, cell-based; method in brief: as §2
SUP-B15 [14] = test: Induction of apoptosis in human SUP-B15 cells assessed as early apoptotic cells at 5 uM after 24 hrs by Annexin V-FITC/propidium iodide staining-based flow cytometry (reference value: 0.1%); type: functional
SUP-B15 [15] = test: Induction of apoptosis in human SUP-B15 cells assessed as viable cells at 5 uM after 24 hrs by Annexin V-FITC/propidium iodide staining-based flow cytometry (reference value: 82.8%); type: functional; conditions: SUP-B15, 24 h, read-out: Activity
Homo sapiens [16] = organism: Homo sapiens; test: Inhibition of RNA polymerase 2 C-terminal domain phosphorylation at Ser2 residue in human KOPN8 cells at 0.5 uM after 3 hrs by Western blot analysis relative to control; type: cell-based; method in brief: as §3
KOPN-8 [17] = test: Induction of apoptosis in human KOPN8 cells assessed as upregulation of cleaved PARP level at 0.5 uM pre-treated with NAC for 1 hr and measured after 24 hrs by Western blot analysis; type: functional, cell-based; method in brief: as §3
[18] = biological target: T1, Retinoblastoma-associated protein (Homo sapiens); test: Inhibition of Rb phosphorylation in human KOPN8 cells assessed as ratio of phosphorylated Rb to total Rb levels at 0.5 uM after 3 hrs by Western blot analysis relative to control; type: cell-based; method in brief: as §1

Compound	fold change (FC) [1]	Activity (KOPN-8 [2])	fold change (FC) (Homo sapiens [3])	fold change (FC) (KOPN-8 [4])	fold change (FC) (KOPN-8 [5])	Activity (KOPN-8 [6])	Activity (MDA-MB-231) [%]	fold change (FC) (KOPN-8 [7])	fold change (FC) (Homo sapiens [8])	fold change (FC) (KOPN-8 [9])	fold change (FC) [10]	fold change (FC) [11]	Activity (KOPN-8 [12]) [%]	Activity (KOPN-8 [13])	Activity (SUP-B15 [14]) [%]	viability at 5 µM (SUP-B15 [15]) [%]	fold change (FC) (Homo sapiens [16])	Activity (KOPN-8 [17])	fold change (FC) [18]
COc1ccc(-c2c(I)c(=O)c3c(OC)cc(OC)cc3n2S(=O)(=O)c2ccc(OC)cc2)cc1	1	Dose-dependent effect	1.8	1	0.8	Active	15.97	0.5	1.4	0.6	1	1	47.22	Dose-dependent effect					
CN(C)C(=O)c1cc2cnc(Nc3ccc(N4CCNCC4)cn3)nc2n1C1CCCC1 [RIBOCICLIB]															0.3	35.4	0.8	Active	1
